Measurements published in ChEMBL document CHEMBL4393735, “Molecular modelling, synthesis, and biological evaluations of a 3,5-disubstituted isoxazole fatty acid analogue as a PPARα-selective agonist” (Bioorg Med Chem, 2019).
Active and inactive are the calls of the source. The calls are words filed in the database; no cut-off is given here.

Key:
[1] = target: T1, Peroxisome proliferator-activated receptor alpha (Homo sapiens) (UniProt Q07869); assay: Agonist activity at full length human FLAG-tagged GAL4-DBD fused PPARalpha LBD (168 to 468 residues) expressed in COS1 cells at 25 to 50 uM measured after 18 hrs by dual luciferase reporter gene assay; format: cell-based
T1 sequence (whole entry): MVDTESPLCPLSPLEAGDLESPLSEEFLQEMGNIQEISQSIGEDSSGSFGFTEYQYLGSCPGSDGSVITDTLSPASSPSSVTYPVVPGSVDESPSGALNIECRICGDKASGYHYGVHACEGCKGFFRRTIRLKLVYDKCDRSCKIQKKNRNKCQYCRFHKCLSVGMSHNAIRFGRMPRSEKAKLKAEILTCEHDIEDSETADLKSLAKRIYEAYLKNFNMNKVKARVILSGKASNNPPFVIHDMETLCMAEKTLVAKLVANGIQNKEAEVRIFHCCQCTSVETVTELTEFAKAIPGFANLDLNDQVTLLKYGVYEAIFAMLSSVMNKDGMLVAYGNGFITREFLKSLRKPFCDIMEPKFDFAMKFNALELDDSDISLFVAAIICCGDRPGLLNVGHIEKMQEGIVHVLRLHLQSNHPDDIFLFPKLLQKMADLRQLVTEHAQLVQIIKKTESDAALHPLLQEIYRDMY
Procedure, shortened: (§1)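 COS-1 cells were transfected using Lipofectamine 2000 with GAL4-DBD–human NR-LBD plasmid, a 5×UAS-SV40 firefly luciferase reporter and pRL-CMV. After 6 h, cells were treated with 0, 25 or 50 μM in 0.1% DMSO (final) for 18 h. Firefly signal was normalized to Renilla, then to DMSO control and GAL4-only. Three biological replicates in quadruplicate, mean ± SEM, two-way ANOVA with Bonferroni.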

[2] = target: T2, Oxysterols receptor LXR-alpha (Homo sapiens) (UniProt Q13133); assay: Agonist activity at full length human GAL4-DBD fused LXRalpha LBD (164 to 447 residues) expressed in COS1 cells at 25 to 50 uM measured after 18 hrs by dual luciferase reporter gene assay; format: cell-based; procedure, shortened: as §1
T2 sequence (whole entry): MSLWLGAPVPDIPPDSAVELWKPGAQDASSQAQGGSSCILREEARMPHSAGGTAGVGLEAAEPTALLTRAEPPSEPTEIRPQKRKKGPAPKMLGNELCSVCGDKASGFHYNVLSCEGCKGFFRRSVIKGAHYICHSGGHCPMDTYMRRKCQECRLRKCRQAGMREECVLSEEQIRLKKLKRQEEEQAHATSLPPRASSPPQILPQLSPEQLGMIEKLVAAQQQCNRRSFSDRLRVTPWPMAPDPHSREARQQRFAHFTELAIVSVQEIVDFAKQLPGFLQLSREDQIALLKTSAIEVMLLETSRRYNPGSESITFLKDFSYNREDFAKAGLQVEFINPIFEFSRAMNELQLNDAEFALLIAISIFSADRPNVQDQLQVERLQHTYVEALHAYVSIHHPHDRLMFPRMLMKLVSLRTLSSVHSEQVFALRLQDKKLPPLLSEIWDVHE

SGBS = assay: Upregulation of PLIN1 gene expression in human preadipocyte derived from Simpson-Golabi-Behmel syndrome (SGBS) patient at 25 uM measured for 12 days by qRT-PCR analysis; format: functional, cell-based
Procedure, shortened: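 SGBS cells were differentiated with serum-free induction medium containing 25 μM test agent, 2 μM rosiglitazone or 0.1% DMSO from day 0. IBMX and dexamethasone were removed on day 4 and medium was renewed on day 8. RNA was taken on days 0, 4, 8 and 12 for qPCR, normalized to TBP and to day 0. At least three biological replicates in duplicate, two-way ANOVA with Bonferroni.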

Activity [1]: Active | Activity [2]: inactive
SMILES: CCCCCCCc1cc(CCCCCC(=O)O)no1
Activity (SGBS): Active
